According to ChEMBL document CHEMBL4382237, “Design, Synthesis, and Biological Evaluation of 2-Nitroimidazopyrazin-one/-es with Antitubercular and Antiparasitic Activity” (J Med Chem, 2018):
≈ marks a conversion by molar mass, not a printed value. Calls of active or inactive are those of the source. The calls are words filed in the database; no cut-off is given here.

Experiments:
Giardia intestinalis [1] = experiment: Antiparasitic activity against Giardia lamblia WB trophozoites after 24 to 48 hrs by CellTiter-Glo luminescent cell viability assay; details: Giardia duodenalis
Entamoeba histolytica [2] = experiment: Antiparasitic activity against Entamoeba histolytica HM-1:IMSS trophozoites after 24 to 48 hrs by CellTiter-Glo luminescent cell viability assay; format: functional, organism-based
Summary of the method: (§1)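 Axenic trophozoites were kept in TYI-S-33 with penicillin (100 U/mL) and streptomycin (100 µg/mL) and harvested in log phase. 5000 parasites per well were exposed to a final 8-point two-fold series of 0.39–50 µM, from 10 mM DMSO stocks. Plates were incubated 24–48 h at 37 °C under anaerobic conditions. ATP luminescence viability was read in triplicate. Percent inhibition is given at the highest concentration tested.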

[3] = test system: Trypanosoma brucei brucei; experiment: Antiparasitic activity against bloodstream form of Trypanosoma brucei brucei strain 427 after 48 hrs by resazurin dye-based assay; format: functional, organism-based; details: for IC50: strain 427, 48 h
Escherichia coli = experiment: Antibacterial activity against Escherichia coli ATCC 25922 by broth microdilution assay; format: functional
Summary of the method: (§2)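 Broth microdilution run essentially per an earlier report. MIC taken as the lowest concentration with no visible growth. Replicates typically agreed within one 2-fold dilution. The median MIC is reported, with a range where the median fell between two tested concentrations.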

[4] = test system: Mycobacterium tuberculosis; experiment: Antibacterial activity against Mycobacterium tuberculosis H37Rv after 5 days under normoxic condition by resazurin dye-based fluorescence assay; format: functional, organism-based
Summary of the method: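 H37Rv grown in 7H9/ADC/glycerol/Tyloxapol to mid-exponential phase, diluted to OD600 0.001 (~2 x 10^4 CFU/mL) in 7H9S with serially diluted compound. Incubated 5 days at 37 °C, then resazurin and Tween-80 added. Fluorescence (ex 530/em 590 nm) read after 24 h, normalised to no-drug and no-bacteria wells.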

Pseudomonas aeruginosa = experiment: Antibacterial activity against Pseudomonas aeruginosa ATCC 27853 by broth microdilution assay; format: functional
Summary of the method: as §2

Cryptococcus neoformans = experiment: Antifungal activity against Cryptococcus neoformans H99 ATCC […] broth microdilution assay; format: functional; details: var. grubii H99 ATCC 208821
Summary of the method: as §2

HepG2 = experiment: Cytotoxicity against human HepG2 cells after 24 hrs by resazurin dye-based fluorescence assay; format: cell-based; details: hepg2, 24 h
Summary of the method: (§3)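 HEK293 (3000/well) and HepG2 (5000/well) were grown 24 h in DMEM with 10% FBS at 37 °C, 5% CO2. Cells were then exposed 24 h to a dilution series up to 100 µM (0.5% DMSO). 5 µM resazurin was added for 2 h, read at ex 560/em 590. 1% Triton X-100 served as lysis control. CC50 was derived from the curves.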

Giardia intestinalis [5] = experiment: Antiparasitic activity against Giardia lamblia WB trophozoites after 24 to 48 hrs by CellTiter-Glo luminescent cell viability assay; details: Giardia duodenalis
HEK293 = experiment: Cytotoxicity against HEK293 cells after 24 hrs by resazurin dye-based fluorescence assay; format: cell-based; details: human, hek293, 24 h
Summary of the method: as §3

Acinetobacter baumannii = experiment: Antibacterial activity against Acinetobacter baumannii ATCC 19606 by broth microdilution assay; format: functional; details: ATCC 19606 = CIP 70.34 = JCM 6841
Summary of the method: as §2

Klebsiella pneumoniae = experiment: Antibacterial activity against Klebsiella pneumoniae 700603 by broth microdilution assay; format: functional
Summary of the method: as §2

[6] = test system: Mycobacterium tuberculosis; experiment: Antibacterial activity against non-replicating Mycobacterium tuberculosis H37Rv assessed as inhibition of bacterial growth at 0.125 to 8 ug/ml after 5 days under hypoxic condition by resazurin dye-based fluorescence assay relative to control; format: functional
Staphylococcus aureus = experiment: Antibacterial activity against methicillin-resistant Staphylococcus aureus ATCC […] by broth microdilution assay; format: functional
Candida albicans = experiment: Antifungal activity against Candida albicans ATCC 90028 by broth microdilution assay; format: functional
Summary of the method: as §2

[7] = Apparent permeability across apical to basolateral side in human Caco2 cells assessed as mean drug recovery at 2 uM after 2 hrs by lucifer yellow dye-based LC-MS/MS analysis; details: caco-2, 2 h
[8] = Apparent permeability across basolateral to apical side in human Caco2 cells assessed as mean drug recovery at 2 uM after 2 hrs by lucifer yellow dye-based LC-MS/MS analysis; details: Caco-2
[9] = Apparent permeability across apical to basolateral side in human Caco2 cells at 2 uM after 2 hrs by lucifer yellow dye-based LC-MS/MS analysis; details: caco-2, 2 h
[10] = Apparent permeability across basolateral to apical side in human Caco2 cells at 2 uM after 2 hrs by lucifer yellow dye-based LC-MS/MS analysis; details: caco-2, 2 h
[11] = test system: Mycobacterium tuberculosis; experiment: Antibacterial activity against non-replicating Mycobacterium tuberculosis H37Rv after 5 days under hypoxic condition by resazurin dye-based fluorescence assay; format: functional; details: 120 h
Summary of the method: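 Same H37Rv inoculum (OD600 0.001, ~2 x 10^4 CFU/mL) in 7H9S with serially diluted compound. Plates held 5 days at 0.1% oxygen, then resazurin plus Tween-80 added.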

Entamoeba histolytica [12] = experiment: Antiparasitic activity against Entamoeba histolytica HM-1:IMSS trophozoites assessed as inhibition of parasitic growth at 50 uM after 24 to 48 hrs by CellTiter-Glo luminescent cell viability assay relative to control; format: functional; details: read-out: GI
Summary of the method: as §1

[13] = test system: Mycobacterium tuberculosis; experiment: Antibacterial activity against non-replicating Mycobacterium tuberculosis H37Rv assessed as inhibition of bacterial growth at 0.06 to 16 ug/ml after 5 days under hypoxic condition by resazurin dye-based fluorescence assay relative to control; format: functional; details: at 0.06 to 16 µg/mL
physchem [14] = details: water
physchem [15] = details: PBS, pH 7.4
[16] = Metabolic stability in human liver microsomes assessed as parent compound remaining at 3 uM after 2 hrs by LC-MS/MS analysis
[17] = Metabolic stability in CD-1 mouse liver microsomes assessed as parent compound remaining at 3 uM after 2 hrs by LC-MS/MS analysis
[18] = Metabolic stability in CD-1 mouse plasma assessed as parent compound remaining at 3 uM after 2 hrs by LC-MS/MS analysis
[19] = Metabolic stability in human plasma assessed as parent compound remaining at 3 uM after 2 hrs by LC-MS/MS analysis
[20] = Protein binding in human plasma at 5 uM after 30 mins by LC-MS/MS analysis based ultrafiltration method; details: 0.5 h
Clostridioides difficile = experiment: Antibacterial activity against Clostridium difficile 630 ATCC BAA-1382 by broth microdilution assay; format: functional
Summary of the method: as §2

With O=c1c2nccn2ccn1Cc1ccccc1 the Activity (Giardia intestinalis [1]) was “inactive”, the Activity (Entamoeba histolytica [2]) was “inactive” and the Activity [3] was “inactive”.
Cc1cccc(Cn2ccn3cc([N+](=O)[O-])nc3c2=O)c1 gave an MIC (Escherichia coli) greater than 32 µg/mL, an MIC [4] of 0.06 µg/mL (≈ 0.211 µM) and an MIC (Pseudomonas aeruginosa) greater than 32 µg/mL. For the same compound, the MIC (Cryptococcus neoformans) was greater than 32 µg/mL, the CC50 (HepG2) was greater than 100 µM and the IC50 (Giardia intestinalis [5]) was 9 µM. For the same compound, the IC50 (Giardia intestinalis [5]; read-out: pIC50 (converted)) was 10 µM, the CC50 (HEK293) was greater than 100 µM and the MIC (Acinetobacter baumannii) was greater than 32 µg/mL. For the same compound, the MIC (Klebsiella pneumoniae) was greater than 32 µg/mL, the “growth inhibition (GI)” value [6] was 70 - 90% and the MIC (Staphylococcus aureus) was greater than 32 µg/mL. The IC50 ([3]; read-out: IC50) was 5.4 µM, the IC50 ([3]; read-out: pIC50 (converted)) was 5.01 µM and the MIC (Candida albicans) was greater than 32 µg/mL.
In the case of O=[N+]([O-])c1cn2c(n1)OC[C@@H](OCc1ccc(OC(F)(F)F)cc1)C2 [PRETOMANID], the Drug recovery [7] is reported as 81%, the recovery at 2 h, 2 µM [8] is reported as 101% and the Papp [9] is reported as 29 ×10⁻⁶ cm/s. It also gave a Papp [10] of 22 ×10⁻⁶ cm/s.
In the case of CC(=O)OCCOc1nc(C)cn2cc([N+](=O)[O-])nc12, the MIC [11] is reported as greater than 32 µg/mL, the IC50 (Giardia intestinalis [5]) is reported as 21 µM and the IC50 (Giardia intestinalis [5]; read-out: pIC50 (converted)) is reported as 20 µM. It also gave an inhibition of growth at 50 µM (Entamoeba histolytica [12]) of 42%, an IC50 ([3]; read-out: IC50) greater than 40 µM and an IC50 ([3]; read-out: pIC50 (converted)) greater than 39.8 µM.
In the case of O=c1c2nc([N+](=O)[O-])cn2ccn1Cc1cccc(C(F)(F)F)c1, the MIC (Escherichia coli) is reported as greater than 32 µg/mL, the “growth inhibition (GI)” value [13] is reported as 70 - 90% and the MIC [4] is reported as 0.06 µg/mL (≈ 0.177 µM). The solubility kinetic at 24 h, 200 µM (physchem [14]) was less than 5 µM, the MIC (Pseudomonas aeruginosa) was greater than 32 µg/mL and the MIC (Cryptococcus neoformans) was greater than 32 µg/mL. It also gave a CC50 (HepG2) greater than 100 µM, an IC50 (Giardia intestinalis [5]) of 7.1 µM and an IC50 (Giardia intestinalis [5]; read-out: pIC50 (converted)) of 7.94 µM. For the same compound, the solubility kinetic at 24 h, 200 µM (physchem [15]) was less than 5 µM, the CC50 (HEK293) was greater than 100 µM and the MIC (Acinetobacter baumannii) was greater than 32 µg/mL. For the same compound, the MIC (Klebsiella pneumoniae) was greater than 32 µg/mL, the MIC (Staphylococcus aureus) was greater than 32 µg/mL and the IC50 ([3]; read-out: IC50) was 5.3 µM. It also gave an IC50 ([3]; read-out: pIC50 (converted)) of 5.01 µM and an MIC (Candida albicans) greater than 32 µg/mL.
For O=c1c2nccn2ccn1Cc1ccc(F)cc1, the Activity (Giardia intestinalis [1]) was “inactive”, the Activity (Entamoeba histolytica [2]) was “inactive” and the Activity [3] was “inactive”.
For Cc1cn2cc([N+](=O)[O-])nc2c(=O)n1Cc1ccc(OC(F)(F)F)cc1, the Stability [16] was greater than 99%, the MIC [11] was greater than 32 µg/mL and the MIC [4] was greater than 32 µg/mL. For the same compound, the IC50 (Giardia intestinalis [5]) was 5.8 µM, the IC50 (Giardia intestinalis [5]; read-out: pIC50 (converted)) was 6.31 µM and the Stability [17] was greater than 99%. It also gave an IC50 (Entamoeba histolytica [2]; read-out: IC50) greater than 50 µM, an IC50 (Entamoeba histolytica [2]; read-out: pIC50 (converted)) greater than 50.1 µM and a Stability [18] of 99%. The Stability [19] was 92%, the IC50 ([3]; read-out: IC50) was 0.41 µM and the IC50 ([3]; read-out: pIC50 (converted)) was 3.98 µM. The PPB [20] was 98%.
O=c1c2nc([N+](=O)[O-])cn2ccn1Cc1cccc(OC(F)(F)F)c1 gave a Stability [16] greater than 99%, a Drug recovery [7] of 88% and a Stability [17] greater than 99%. For the same compound, the Stability [18] was 97%, the recovery at 2 h, 2 µM [8] was 99% and the Stability [19] was greater than 99%. For the same compound, the MIC (Clostridioides difficile) was greater than 64 µg/mL, the Papp [9] was 24 ×10⁻⁶ cm/s and the Papp [10] was 24 ×10⁻⁶ cm/s.
